Experimental data from ChEMBL document CHEMBL3352009, “Glucopyranosylidene-spiro-iminothiazolidinone, a new bicyclic ring system: synthesis, derivatization, and evaluation for inhibition of glycogen phosphorylase by enzyme kinetic and crystallographic methods” (Bioorg Med Chem, 2014).
Active and inactive are the calls of the source. No cut-off for these calls is given here.

What follows are compounds tested against T1, Glycogen phosphorylase, muscle form (Oryctolagus cuniculus) (UniProt P00489) (assay: Inhibition of rabbit muscle glycogen phosphorylase b at pH 6.8 assessed as inorganic phosphate release at 1 mM).
T1 sequence (whole entry): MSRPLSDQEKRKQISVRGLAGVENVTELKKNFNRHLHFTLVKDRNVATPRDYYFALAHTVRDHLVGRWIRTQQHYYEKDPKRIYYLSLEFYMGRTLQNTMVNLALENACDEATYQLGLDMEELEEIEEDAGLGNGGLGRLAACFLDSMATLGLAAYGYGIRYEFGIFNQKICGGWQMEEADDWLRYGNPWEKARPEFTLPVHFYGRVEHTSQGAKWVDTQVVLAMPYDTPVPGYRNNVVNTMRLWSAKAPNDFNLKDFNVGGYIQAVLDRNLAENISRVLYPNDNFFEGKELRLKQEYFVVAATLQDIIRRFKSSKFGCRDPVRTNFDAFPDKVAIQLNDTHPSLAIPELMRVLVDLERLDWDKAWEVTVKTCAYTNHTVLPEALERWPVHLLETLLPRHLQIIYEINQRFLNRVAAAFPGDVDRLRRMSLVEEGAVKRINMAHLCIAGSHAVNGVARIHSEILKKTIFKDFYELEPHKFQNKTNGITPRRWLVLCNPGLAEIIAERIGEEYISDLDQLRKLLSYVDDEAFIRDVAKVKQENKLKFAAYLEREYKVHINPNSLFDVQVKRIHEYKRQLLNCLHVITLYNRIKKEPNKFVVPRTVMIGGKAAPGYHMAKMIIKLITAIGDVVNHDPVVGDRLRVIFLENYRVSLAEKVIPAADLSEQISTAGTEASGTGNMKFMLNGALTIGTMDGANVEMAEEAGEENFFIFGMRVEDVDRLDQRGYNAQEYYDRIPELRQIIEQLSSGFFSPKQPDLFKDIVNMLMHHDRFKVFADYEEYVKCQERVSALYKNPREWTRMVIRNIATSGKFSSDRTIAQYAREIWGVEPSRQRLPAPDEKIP

inhibition	SMILES
48%	O=C1N2CCN=C2S[C@@]12O[C@H](CO)[C@@H](O)[C@H](O)[C@H]2O
inactive	O=C1N2CCCN=C2S[C@@]12O[C@H](CO)[C@@H](O)[C@H](O)[C@H]2O

What follows are compounds tested against T2, Glycogen phosphorylase, muscle form (Oryctolagus cuniculus, UniProt P00489) (assay: Inhibition of rabbit muscle glycogen phosphorylase b at pH 6.8 assessed as inorganic phosphate release).
T2 sequence (P00489 whole entry): T1 sequence (whole entry)
Outline: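 Rabbit muscle glycogen phosphorylase b; activity followed by inorganic phosphate release at pH 6.8. Inhibition constants reported as Ki, with part of the values derived from IC50 via the Cheng-Prusoff relation Ki = IC50/(1 + [S]/Km).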

Ki	SMILES
24 µM	N=C1NC(=O)[C@]2(O[C@H](CO)[C@@H](O)[C@H](O)[C@H]2O)S1
10 µM	O=C(/N=C1/NC(=O)[C@]2(O[C@H](CO)[C@@H](O)[C@H](O)[C@H]2O)S1)c1ccc2ccccc2c1
35 µM	Cc1ccc(C(=O)/N=C2/NC(=O)[C@]3(O[C@H](CO)[C@@H](O)[C@H](O)[C@H]3O)S2)cc1
153 µM	O=C1N/C(=N/S(=O)(=O)c2ccc3ccccc3c2)S[C@@]12O[C@H](CO)[C@@H](O)[C@H](O)[C@H]2O
9 µM	O=C(/N=C1/NC(=O)[C@]2(O[C@H](CO)[C@@H](O)[C@H](O)[C@H]2O)S1)c1ccccc1
63 µM	Cc1ccc(S(=O)(=O)/N=C2/NC(=O)[C@]3(O[C@H](CO)[C@@H](O)[C@H](O)[C@H]3O)S2)cc1
15 µM	O=C(/N=C1/NC(=O)[C@]2(O[C@H](CO)[C@@H](O)[C@H](O)[C@H]2O)S1)c1cccc2ccccc12
143 µM	O=C1N/C(=N/S(=O)(=O)c2ccccc2)S[C@@]12O[C@H](CO)[C@@H](O)[C@H](O)[C@H]2O
137 µM	CC(C)(C)C(=O)/N=C1/NC(=O)[C@]2(O[C@H](CO)[C@@H](O)[C@H](O)[C@H]2O)S1
29 µM	O=C1N/C(=N/S(=O)(=O)c2cccc3ccccc23)S[C@@]12O[C@H](CO)[C@@H](O)[C@H](O)[C@H]2O
